An excerpt weighted towards active compounds, which were near 2.4% of everything screened.
MPTP inh: permeability transition pore inhibition; AID 602449; inhibition, % at 10 µM; isolated mouse mitochondria, Ca2+ swelling absorbance, 30 min; actives 1.4% (n = 360,000);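 active means inhibition of 50% or more, scaled per plate between neutral and stimulator controls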;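 further: 0% = DMSO wells given calcium and 100% = 1 mM EGTA wells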
NR2E3 ag-1: agonists of human NR2E3 nuclear receptor | AID 602229 | inhibition of corepressor binding, % at 3.98 µM | Q9Y5X4 | actives 0.35% (n = 360,000) | CHO-S Gal4-NCOR/VP16-NR2E3 two-hybrid, luciferase;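 active means inhibition above the mean of all tested compounds plus 3 SD, cut at about 70% in these data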;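 further: 0% = DMSO with NR2E3 transfected cells and 100% = cells lacking NR2E3 construct; higher means lower luciferase signal from less NR2E3 corepressor binding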
Target sequence (Q9Y5X4 whole entry, looked up, the tested form may be a part): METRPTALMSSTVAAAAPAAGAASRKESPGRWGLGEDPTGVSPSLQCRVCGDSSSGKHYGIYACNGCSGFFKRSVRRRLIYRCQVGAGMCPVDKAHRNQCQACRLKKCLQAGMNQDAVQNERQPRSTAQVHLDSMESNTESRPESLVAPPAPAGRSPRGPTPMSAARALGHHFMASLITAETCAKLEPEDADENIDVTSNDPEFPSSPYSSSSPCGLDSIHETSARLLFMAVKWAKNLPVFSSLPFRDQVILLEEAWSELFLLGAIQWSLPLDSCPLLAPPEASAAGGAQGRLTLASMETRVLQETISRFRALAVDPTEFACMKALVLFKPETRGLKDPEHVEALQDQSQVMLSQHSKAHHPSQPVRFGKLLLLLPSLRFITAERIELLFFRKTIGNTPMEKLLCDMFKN
Jurkat NFkB inh: lowers PMA/ionomycin-induced NF-kB signal in Jurkat cells. AID 435003. actives 0.53% (n = 330,000). PMA/ionomycin-induced NF-kB luciferase reporter, luminescence. inhibition, % at 4 µM; in the data active means inhibition above about 50%
697 NFkB inh: lowers PMA/ionomycin-induced NF-kB signal in 697 B cells | 697 B-cell NF-kB luciferase reporter, 16 h | inhibition, % at 4 µM | actives 0.33% (n = 330,000); in the data active means inhibition above about 35%
NR2E3 ag-2: NR2E3 (human) agonism; Q9Y5X4; GST-NR2E3/biotin-RetCOR TR-FRET, 1536-well; inhibition of corepressor binding, % at 4.78 µM; actives 0.12% (n = 320,000); AID 2300;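 active means percent inhibition above the cutoff of mean plus 3 SD of all tested compounds, set per screening campaign, cut at about 20% in these data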;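 further: 0% = DMSO wells and 100% = biotin wells as full block of FRET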
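Material – GST-tagged NR2E3 plus biotinylated RetCOR corepressor · Quantity – NR2E3 fusion 1.35 nM · Times – 5 h incubation at 4 °C · Medium – pH 7.5 Tris-based buffer · Technique – TR-FRET, Eu(K)-anti-GST donor, streptavidin-D2 acceptor, ex 340, em 617/671 nm · Benchmarks – high control biotin, low control 0.6% DMSO · Format – 1536-well plates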
aDG glyco act: alpha-DG glycosylation activation; Pro5-aDG cells, alpha-DG glycosylation AlphaScreen (IIH6); 0% Pro5, 100% B10-LARGE cell signal; activation, % at 10 µM; actives 0.22% (n = 360,000);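 active means activation of at least 8% versus controls, or a plate z-score of at least 8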;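 further: Pro5 are CHO cells carrying HIG-tagged alpha-DG that lacks glycosylation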
MPTP counter: Rhodamine 123 counter-screen of mitochondrial pore hits; shares compounds with MPTP inh; isolated mitochondria, membrane potential, Rhodamine 123 fluorescence; inhibition, % at 10 µM; actives 78% (n = 5,000); in the data active means inhibition above about 22%;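 further: 0% = DMSO vehicle and 100% = positive control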
MPTP abs DR: MPTP inhibition, dose response swelling confirmation. AID 651561. shares compounds with MPTP inh. IC50, µM. actives 58% (n = 780). isolated mitochondria swelling, absorbance; in the data active means IC50 below about 20 µM
MPTP counter DR: MPTP inhibitor counter-screen activity, dose response | shares compounds with MPTP inh | isolated mitochondria counterscreen, fluorescence read-out | IC50, µM | actives 49% (n = 780) | AID 651564; in the data active means IC50 below about 80 µM
Numbers without * were called inactive; i = inactive; · = not tested or not shown; + = active, no number.

SMILES | MPTP inh | NR2E3 ag-1 | Jurkat NFkB inh | 697 NFkB inh | NR2E3 ag-2 | aDG glyco act | MPTP counter | others
O=C(c1cc(C(=O)NCCc2ccccc2)c(=O)n(CCc2ccccc2)c1)c1cc(Cl)ccc1O | 98* | 18 | 11 | -3 | -3 | 0 | 79*
COc1ccc(C)c2sc(N(CCCN(C)C)C(=O)c3ccc(S(=O)(=O)N4CCc5ccccc5C4)cc3)nc12 | 96* | 14 | · | · | 2 | 0 | -18
COc1ccc(C)cc1NC(=O)CC(O)(C(F)(F)F)C(F)(F)F | 8 | -6 | -23 | -5 | 1 | 0 | ·
CC(=O)c1cccc(NC(=S)NCCC2=CCCCC2)c1 | 6 | -7 | -1 | -57 | 3 | 1 | ·
COc1ccc(-c2csc(N3C(=O)CNC3=S)n2)cc1 | 1 | -133 | · | · | 2 | 0 | ·
CCNC(=S)Nc1cccc([N+](=O)[O-])c1 | · | · | -9 | -18 | 1 | · | ·
COc1ccc(NC(=S)Nc2cccc(S(=O)(=O)N3CCCCC3)c2)cc1 | 68* | -20 | -27 | -34 | 0 | 0 | 88*
COc1ccc(Nc2sc(C(=O)c3ccc(Cl)cc3)c(N)c2C(=O)Nc2ccccc2OC)cc1 | 68* | -7 | -5 | -6 | -5 | 1 | 75*
CC(C)CNC(=O)Nc1ccc(F)c(Cl)c1 | 36 | -6 | 5 | 9 | -1 | 1 | ·
COc1cccc(-c2nnc(SCC(=O)Nc3cc(C)on3)o2)c1 | 5 | -16 | -33 | -32 | 5 | 0 | ·
CCOC(=O)c1ccc(NC(=S)NCCC2=CCCCC2)cc1 | 77* | 3 | 10 | -25 | 2 | 1 | 86*
Cc1cc(C(=O)Nn2c(C3CCCCC3)nc3ccccc3c2=O)ccc1[N+](=O)[O-] | 53* | -3 | 1 | 3 | -3 | 0 | 77*
COc1ccccc1/C=[N+](\[O-])C1SC(=S)N(C)C1(C)C (stereo unspecified) | 0 | 22 | 8 | 8 | -2 | 0 | ·
CCCCn1c(N)c(N(CC)C(=O)c2cc(CC)c(C)s2)c(=O)[nH]c1=O | -2 | -17 | -1 | 20 | 0 | 0 | ·
CCCc1[nH]c2ccc(C#N)cc2c1CCC | 69* | -56 | 7 | -12 | 5 | 0 | 86*
COc1ccc(S(=O)(=O)Nc2ccc3c(c2)CCC3)cc1 | 1 | 6 | 7 | -5 | 1 | 0 | ·
CCOC(=O)c1ccc(-c2c(C(=O)OCC)oc3cc(O)c(CC)cc3c2=O)o1 | 82* | 3 | -4 | -5 | 3 | 0 | 86*
COc1cc(/C=C2/C(=O)N(c3ccc(C)c(C)c3)N=C2C)cc([N+](=O)[O-])c1O | 3 | -8 | 2 | 9 | 0 | 0 | ·
CCc1cc(C(=O)Nc2cc(S(=O)(=O)N(C)C)ccc2C)sc1C | 2 | -5 | -2 | -4 | -1 | 0 | ·
CCC(C)(C)NC(=O)C(c1ccccc1Cl)N(Cc1cccnc1)C(=O)CCC(=O)Nc1cc(C)on1 (stereo unspecified) | -1 | 2 | 1 | 6 | 2 | 0 | ·
COC(=O)c1c(Cc2ccccc2Cl)c[nH]c1C | 55* | -12 | -2 | -10 | 2 | 0 | 24*
Cc1ccccc1C(=O)Nc1ccc(-c2nnc(SC(C)C(=O)O)n2C)cc1 (stereo unspecified) | 0 | -8 | -1 | 7 | 1 | 0 | ·
COc1ccc(S(=O)(=O)O/N=C2\CCSc3ccc(C)cc32)cc1 | 59* | -11 | 0 | 3 | 1 | 0 | 37*
CCOc1ccc(N=C2SC(C(=O)Nc3ccccc3C#N)C(N)=C2C(=O)Nc2ccc(Cl)cc2)cc1 (stereo unspecified) | 23 | 2 | -1 | 3 | 5 | 0 | ·
Cc1ccc(C)c(NC(=O)CCC(=O)NN=C2CCCC2)c1 | -2 | 0 | 2 | 21 | · | 0 | ·
SMILES | MPTP inh | NR2E3 ag-1 | Jurkat NFkB inh | 697 NFkB inh | NR2E3 ag-2 | aDG glyco act | MPTP counter | others
N#C/C(=C(/O)c1cc2ccccc2o1)c1nc2ccccc2s1 | 98* | -114 | -26 | -55 | 0 | 0 | 78*
O=c1c(Cc2ccccc2)c(O)c2cccc3c4c(n1c23)CCCC4 | 66* | -1 | -6 | 2 | 2 | 0 | 80*
O=C(Nc1cc(Cl)cc2c1-c1ccc(Cl)cc1C2O)C(Cl)Cl (stereo unspecified) | 93* | 15 | · | · | · | 0 | 76*
Cc1cc(C(=O)Nn2c(C)nc3ccccc3c2=O)ccc1[N+](=O)[O-] | 0 | 1 | 8 | -2 | 3 | 0 | ·
CC(=O)c1ccc(NC(=S)N2CCC(Cc3ccccc3)CC2)cc1 | 61* | -31 | -14 | -42 | -1 | 0 | 44*
Cc1nn(-c2cccc(Cl)c2)c2nc(C(F)(F)F)[nH]c(=O)c12 | 98* | -9 | 14 | 15 | -3 | 0 | 53*
COc1ccc([C@H]2C[C@H](O)[C@@H](n3cc(-c4ccc(F)cc4)nn3)CN2C(=O)c2cccs2)cc1 | -1 | -24 | · | · | · | 0 | ·
COc1ccc2oc(C(=O)N(C)CCOc3ccc(Cl)cc3)c(C)c2c1 | 122* | -9 | 7 | -23 | -1 | 0 | 6 | MPTP abs DR=i;MPTP counter DR=52*
CCn1c(SCc2cccc(OC)c2)nc2ccccc2c1=O | 2 | 4 | 13 | -4 | 1 | 0 | ·
NS(=O)(=O)c1ccc(NC(=S)Nc2ccc(F)c(F)c2)cc1 | 67* | 2 | -5 | 10 | -4 | 0 | 68*
O=C(/C=C/c1ccccc1Cl)NC(=S)Nc1ccccc1C(=O)NC1CCCCC1 | 15 | -2 | -2 | -101 | -1 | 0 | ·
Cc1cc(Nc2cccc(Br)c2)c2ccccc2n1 | 83* | 25 | 34 | -40 | 1 | 0 | 75*
Cc1cc([N+](=O)[O-])ccc1NC(=O)/C=C/c1cccs1 | 83* | -85 | -38 | -38 | -1 | 0 | 31*
